Measurements published in publication PMC7311273 (Nuclear medicine and biology, 2020).
Values joined by “and” are separate entries in the source; they are usually repeats but may differ in a detail not shown here. Equal values may be shown once. “Also recorded” adds a separate entry of the source.

How the values were obtained:
[1] = competition with equimolar amounts of ligands with gallium, cited from earlier work
[2] = normal CD-1 IGS male mice, 60 min; cited from earlier work
[3] = test system: prostate cancer osseous metastases; format: in vivo, human
In short: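 Tracer given IV to men with prostate cancer and known or suspected bone metastases. 60-min dynamic PET from injection over a known or suspected lesion site, then skull-base to mid-thigh PET/CT at ~90 and 180 min. SUVpeak from 1 cm spheres on lesions, blood pool and normal bone. List-mode data subsampled to emulate lower activities (10 replicates, TOF OSEM, 4-mm voxels). Lesion SNR = Lmax/Lmax SD, decay-corrected.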

[4] = Subject tolerability to radiotracer administration; format: in vivo, human
[5] = Normal organ dosimetry from whole body PET and urine collection, OLINDA/EXM; format: in vivo, human
In short: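 Eight men received up to ~232 MBq IV. Six top-of-skull to mid-thigh PET scans (10 beds × 90 s) started ~1, 20, 40, 60, 120 and 150 min. Two low-dose CTs gave attenuation correction. Urine from voids after scans 4 and 6 was gamma-counted. Organ activities came from PET images; cortical bone from femur shaft density × 2130 cm3. Time-activity curves fitted mono/bi-exponentially or by Riemann sum.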

[6] = 8 male humans, Standard Adult Male phantom
[7] = injected activity of 166.5 MBq (4.5 mCi)

Molecule: O=C(O)CN(CCN(CC(=O)O)Cc1ccccc1O)Cc1ccccc1O [HBED, N, N’-bis(2-hydroxybenzyl)ethylenediamine-N,N’-diacetic acid]
- out complexes DOTA by ([1]; versus DOTA): 99%
- out complexes NOTA by ([1]; versus NOTA): 43%

Molecule: O=C(O)CN1CCN(CC(=O)O)CCN(CC(=O)NC(P(=O)(O)O)P(=O)(O)O)CCN(CC(=O)O)CC1.[68Ga] [[^68Ga]Ga-BPAMD, reference compound]
- bone uptake (retention) [2]: 9.2 % injected activity/g

Molecule: [^68Ga]Ga-3-(3-(((carboxymethyl)(2-((carboxymethyl)(5-(3-((diphosphonomethyl)amino)-3-oxopropyl)-2-hydroxybenzyl)amino)ethyl)amino)methyl)-4-hydroxyphenyl)propanoic acid [[^68Ga]Ga-P15-041]
- uptake in bone lesions ([3]; PET/CT, patients with prostate cancer bone metastases): accumulated in known bone lesions; also recorded: lesion uptake consistently above background
- activity concentrations in blood and normal bone ([3]; dynamic cohort, n=4, compared to sites of osseous metastasis): low compared to sites of osseous metastasis
- clearance from blood and soft tissue ([3]; human PET): cleared rapidly from blood and soft tissue
- bone uptake (retention) [2]: 23.5 % injected activity/g
- changes in vital signs before and after injection ([4]; 13 subjects): No clinically significant changes
- tolerability / adverse events ([4]; administered to 13 subjects (12 completed protocol)): well-tolerated with no reports of serious adverse events
- Effective dose equivalent, Mean [5, 6]: 2.31E-02 mSv/MBq
- Effective dose, Mean [5, 6]: 0.0173 ± 0.0036 mSv/MBq and 1.73E-02 mSv/MBq
- absorbed dose estimate, Adrenals, Mean [5, 6]: 1.02E-02 mSv/MBq
- absorbed dose estimate, Brain, Mean [5, 6]: 3.57E-03 mSv/MBq
- absorbed dose estimate, Breasts, Mean [5, 6]: 8.07E-03 mSv/MBq
- absorbed dose estimate, Gallbladder wall, Mean [5, 6]: 1.03E-02 mSv/MBq
- absorbed dose estimate, Heart Wall, Mean [5, 6]: 1.98E-02 mSv/MBq
- absorbed dose estimate, Kidneys, Mean [5, 6]: 4.93E-02 mSv/MBq
- absorbed dose estimate, Liver, Mean [5, 6]: 8.16E-03 mSv/MBq
- absorbed dose estimate, Lower large intestine wall, Mean [5, 6]: 1.29E-02 mSv/MBq
- absorbed dose estimate, Lungs, Mean [5, 6]: 1.73E-02 mSv/MBq
- absorbed dose estimate, Muscle, Mean [5, 6]: 9.19E-03 mSv/MBq
- absorbed dose estimate, Osteogenic cells, Mean [5, 6]: 2.63E-02 mSv/MBq
- absorbed dose estimate, Ovaries, Mean [5, 6]: 1.16E-02 mSv/MBq
- absorbed dose estimate, Pancreas, Mean [5, 6]: 1.03E-02 mSv/MBq
- absorbed dose estimate, Red Marrow, Mean [5, 6]: 8.04E-03 mSv/MBq
- absorbed dose estimate, Skin, Mean [5, 6]: 7.85E-03 mSv/MBq
- absorbed dose estimate, Small intestine, Mean [5, 6]: 2.41E-02 mSv/MBq
- absorbed dose estimate, Spleen, Mean [5, 6]: 1.17E-02 mSv/MBq
- absorbed dose estimate, Stomach wall, Mean [5, 6]: 9.77E-03 mSv/MBq
- absorbed dose estimate, Testes, Mean [5, 6]: 9.57E-03 mSv/MBq
- absorbed dose estimate, Thymus, Mean [5, 6]: 9.26E-03 mSv/MBq
- absorbed dose estimate, Thyroid, Mean [5, 6]: 8.92E-03 mSv/MBq
- absorbed dose estimate, Total Body, Mean [5, 6]: 1.07E-02 mSv/MBq
- absorbed dose estimate, Upper large intestine wall, Mean [5, 6]: 1.97E-02 mSv/MBq
- absorbed dose estimate, Uterus, Mean [5, 6]: 1.33E-02 mSv/MBq
- absorbed dose estimate, Urinary bladder wall, Mean ([5]; 8 male humans, Standard Adult Male phantom, highest individual organ dose): 0.135 mSv/MBq and 1.35E-01 mSv/MBq
- absorbed dose to the kidneys [5, 7]: 8.2 mSv
- absorbed dose to the urinary bladder wall [5, 7]: 22.5 mSv
- effective dose [5, 7]: 2.9 mSv
